Published values collected from several papers.
Each line is one published result; the experiments were not run side by side.
Target: Dual specificity tyrosine-phosphorylation-regulated kinase 3 (DYRK3, Homo sapiens, UniProt O43781)
Read-out: enzyme activity
Action: inhibitor
Residues used in one study (O43781 1-588): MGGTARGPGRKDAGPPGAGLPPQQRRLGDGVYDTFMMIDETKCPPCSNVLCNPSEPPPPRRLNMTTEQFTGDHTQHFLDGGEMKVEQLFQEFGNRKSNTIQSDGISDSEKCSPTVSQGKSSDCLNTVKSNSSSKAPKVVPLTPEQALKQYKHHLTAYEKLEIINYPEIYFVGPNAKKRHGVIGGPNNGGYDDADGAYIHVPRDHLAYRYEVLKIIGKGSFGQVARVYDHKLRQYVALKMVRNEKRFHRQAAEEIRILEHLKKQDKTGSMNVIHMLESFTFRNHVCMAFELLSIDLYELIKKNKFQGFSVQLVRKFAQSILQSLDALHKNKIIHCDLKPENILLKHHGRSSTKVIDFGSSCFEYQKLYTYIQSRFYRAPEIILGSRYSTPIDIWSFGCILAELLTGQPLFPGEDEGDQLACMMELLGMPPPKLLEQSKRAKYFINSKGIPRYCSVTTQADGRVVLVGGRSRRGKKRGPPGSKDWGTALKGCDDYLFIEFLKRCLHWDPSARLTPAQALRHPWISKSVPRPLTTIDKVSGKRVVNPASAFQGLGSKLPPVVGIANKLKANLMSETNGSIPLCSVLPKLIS

Compound	technique	tested at	remaining activity [%]
O=C(O)c1ccc2c(c1)nc(Nc1ccc3ccccc3c1)c1ncncc12	radiometric	1 µM	0
FC(F)c1nc2ccccc2n1-c1nc(N2CCOCC2)nc(N2CCOCC2)n1		10 µM	87
CC(C)(C)C(=O)c1sc(NC2CCCCC2)nc1N		10 µM	96
CC(C)(C)c1nc2c(s1)c1nc(N)ncc1c1ccc(NS(=O)(=O)c3c(F)cccc3F)c(F)c12	radiometric	1 µM	83
O=C(O)c1ccc2c(c1)nc(Nc1ccccc1)c1ncncc12	radiometric	1 µM	22
CC(C)(O)[C@H]1CC[C@H](Nc2ccc3ncc(-c4cccc(C(F)(F)F)c4)n3n2)CC1		1 µM	63.6
N#Cc1cccc(Nc2nc3cc(C(=O)O)ccc3c3cncnc23)c1	radiometric	1 µM	15
COc1cc(Cl)c(C(=O)N[C@@H](CN[C@H]2CC[C@@H](N)CC2)Cc2ccc(C#N)cc2)cc1-c1ccc(CN[C@H](C)c2ccc(C)cc2)o1		1 µM	99
Nc1nc(NC2CCCCC2)sc1C(=O)c1ccccc1		10 µM	57
Cn1c(=O)n(-c2ccc(C(C)(C)C#N)cc2)c2c3cc(-c4cnc5ccccc5c4)ccc3ncc21		10 µM	56
COc1cc(Nc2cnc(C#N)c(O[C@H](C)CN(C)C)n2)ncc1-c1cnn(C)c1	radiometric	10 µM	79
O=C(Nc1cnn(-c2csc(C(=O)NC3COC3)c2)c1)Nc1c(F)cccc1Cl		5 µM	99.2
O=C(O)c1ccc2c(c1)nc(Nc1ccc(F)c(Cl)c1)c1ccncc12	radiometric	1 µM	1
Cc1sc(C(=O)NC2COC2)cc1-n1cc(NC(=O)Nc2c(F)cccc2Cl)cn1		10 µM	101
O=C(O)c1ccc2c(c1)nc(Nc1ccccc1Cl)c1ncncc12	radiometric	1 µM	66
CC(C)(C)c1nc(-c2cccc(NS(=O)(=O)c3c(F)cccc3F)c2F)c(-c2ccnc(N)n2)s1	radiometric	1 µM	91
